One data set concerns PPC-1. Put plainly: SRB cytotoxicity assay, PPC-1 prostate cancer cells. As to conditions: read-out: IC50 ± SEM, PPC-1. The class given is cell-based, human. In general terms: Sulforhodamine B stains cellular protein and so reports cell mass.
In another data set the test system is B16-F1. Put plainly: SRB cytotoxicity assay, B16-F1 mouse melanoma cells. It counts as cell-based. The note with it: read-out: IC50 ± SEM, B16-F1, 96 h treatment.
Another data set relates to LNCaP. As to the kind of experiment: SRB cytotoxicity assay, LNCaP prostate cancer cells. The class given is cell-based, human. As to conditions: read-out: IC50 ± SEM, LNCaP.
For another data set, the system named is PC-3. Put plainly: SRB cytotoxicity assay, PC-3 prostate cancer cells. The class given is cell-based, human. As to conditions: read-out: IC50 ± SEM, PC-3.
Another data set has as its system A375. Put plainly: SRB cytotoxicity assay, A375 melanoma cells. The class given is cell-based, human. The note with it: read-out: IC50 ± SEM, A375, 96 h treatment.
The subject of a further data set is WM-164. Put plainly: SRB cytotoxicity assay, WM-164 melanoma cells. The class given is cell-based, human. The note with it: read-out: IC50 ± SEM, WM-164, 96 h treatment.
The test system of a further data set is DU 145. Put plainly: SRB cytotoxicity assay, DU 145 prostate cancer cells. It counts as cell-based, human. The note with it: read-out: IC50 ± SEM, DU 145.
Another data set concerns cancer cell lines. It counts as cell-based. As to conditions: for antiproliferative activity: text summary of Tables 1–3; for activity relative to 47: IC50 values of Table 4; for IC50: read-out: activity/potency range across cancer cell lines.
Data set [1] is described as follows: Rat pharmacokinetic study. As to conditions: 10 mg/kg. It counts as in vivo, Sprague–Dawley rats.
Data set [2] is described as follows: Aqueous solubility, Multiscreen solubility filter plate with LC-MS/MS. The class given is physicochemical. The note with it: for solubility compared with compound 1: Figure 3.
Another data set has as its system Bovine brain tubulin. As to the kind of experiment: In vitro tubulin polymerization assay. The class given is biochemical. As to conditions: 5 µM compound, 20 min incubation. A digest of the protocol:
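Bovine brain tubulin (0.4 mg, >97% pure) combined with test compound in general tubulin buffer (80 mM PIPES, 2.0 mM MgCl₂, 0.5 mM EGTA, 1 mM GTP, pH 6.9) at 37 °C. Polymerization tracked as A340 read every 1 min over 20 min. Inhibition expressed against vehicle.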

Read-outs that look alike come from different tables or passages of the source.

As for “3-(3,4,5-Trimethoxyphenylsulfinyl)biphenyl [Compound 25]”, the IC50 in the data set with PPC-1 (SRB assay, 96 h treatment) was above 10 µM; in the data set on B16-F1, above 10 µM; in the data set on LNCaP (SRB assay, 96 h treatment), above 10 µM; in the data set on PC-3 (SRB assay, 96 h treatment), above 10 µM; in the data set on A375, above 10 µM; in the data set with WM-164 it was above 10 µM. Also, the IC50 with DU 145 (SRB assay, 96 h treatment) is above 10 µM.

For the molecule `COc1cc(C(=O)C2COC(c3ccccc3)=N2)cc(OC)c1OC` (stereo in doubt) [Compound 5, (2R)-(2-Phenyl-4,5-dihydro-oxazol-4-yl)-(3,4,5-trimethoxy-phenyl)-methanone], the “antiproliferative activity” value in the data set with cancer cell lines is on record as “hundreds of nanomolar range”.

For the molecule “(Z)-2-Phenyl-4-(3,4,5-trimethoxystyryl)thiazole [Compound 20]”, the IC50 in the data set with PPC-1 (SRB assay, 96 h treatment) was above 10 µM; in the data set with B16-F1 it was 11 ± 2.8 µM; in the data set on LNCaP (SRB assay, 96 h treatment), above 10 µM; in the data set with PC-3 (SRB assay, 96 h treatment), above 10 µM; with A375, 46.5 ± 23.3 µM; in the data set on WM-164 it was 10.6 ± 5.8 µM. Also, the IC50 in the data set on DU 145 (SRB assay, 96 h treatment) is above 10 µM. In addition, the “antiproliferative activity” value in the data set on cancer cell lines is reported as “lost activity”.

In the case of `COc1cc(C(=O)c2csc(-c3ccccc3)n2)cc(OC)c1OC` [Compound 1], the IC50 is 0.043 ± 0.005 µM in the data set on PPC-1 (Homo sapiens, PPC-1, 96 h) and 0.021 ± 0.001 µM in the data set with PC-3 (Homo sapiens, PC-3, 96 h).

Turning to `COc1cc(C(=O)c2csc(Nc3ccc(F)cc3)n2)cc(OC)c1OC.Cl` [Compound 46c, (2-(p-Fluorophenylamino)thiazol-4-yl)(3,4,5-trimethoxyphenyl)-methanone Hydrochloride Salt], the “increased exposure (AUC) by the oral route as compared to 1” value in data set [1] is on record as “more than 4.3 fold”.

As to `COc1cc(C(=O)c2csc(Nc3ccccc3)n2)cc(OC)c1OC` [Compound 45a, (2-(Phenylamino)thiazol-4-yl)(3,4,5-trimethoxyphenyl)methanone], in the data set with cancer cell lines, the “activity relative to 47” value is “over 20 fold” and the IC50 lay within 0.035 to 0.065 µM. In data set [2] (PBS), the “solubility compared with compound 1” value is given as “improved solubility”.

Consider `COc1cc(C(=O)N2CCC(c3ccccc3)CC2)cc(OC)c1OC` [Compound 9i, (4-Phenylpiperidin-1-yl)(3,4,5-trimethoxyphenyl)methanone], for which, in the data set with cancer cell lines, the “antiproliferative activity” value is given as “totally abolished activity”.

With `COc1cc(C(=O)c2csc(-c3ccc(CN(C)C)cc3)n2)cc(OC)c1OC.Cl` [Compound 42, (2-(4-((Dimethylamino)methyl)phenyl)thiazol-4-yl)(3,4,5-trimeth-oxyphenyl)methanone Hydrochloride], in the data set with cancer cell lines, the “antiproliferative activity” value is recorded as “abrogated activity”.

As to `COc1cc(/C(=N\C#N)c2csc(-c3ccccc3)n2)cc(OC)c1OC` [Compound 16, N-((2-Phenylthiazol-4-yl)(3,4,5-trimethoxyphenyl)methylene)cyanamide], the IC50 with cancer cell lines fell in the range of 0.02 to 0.06 µM.

As to `COc1cc(/C(=N\N)c2csc(-c3ccccc3)n2)cc(OC)c1OC` [Compound 14b, (E)-4-(Hydrazono(3,4,5-trimethoxyphenyl)methyl)-2-phenylthiazole], in the data set on DU 145 (Homo sapiens, DU-145, 96 h), the IC50 is 1.21 µM.

Turning to “3-(3,4,5-Trimethoxyphenylsulfonyl)biphenyl [Compound 24]”, the IC50 with PPC-1 (SRB assay, 96 h treatment) was above 10 µM; with B16-F1, above 10 µM; in the data set with LNCaP (SRB assay, 96 h treatment), above 10 µM; in the data set on PC-3 (SRB assay, 96 h treatment), above 10 µM; in the data set on A375, above 10 µM; in the data set with WM-164, above 10 µM. Also, the IC50 in the data set with DU 145 (SRB assay, 96 h treatment) is above 10 µM.

Consider “N-(3,4,5-Trimethoxyphenyl)biphenyl-3-sulfinamide [Compound 26]”, for which the IC50 in the data set on PPC-1 (SRB assay, 96 h treatment) was above 10 µM; with B16-F1, above 10 µM; with LNCaP (SRB assay, 96 h treatment), above 10 µM; in the data set with PC-3 (SRB assay, 96 h treatment) it was above 10 µM; in the data set with A375, above 10 µM; in the data set with WM-164, above 10 µM. In addition, the IC50 in the data set on DU 145 (SRB assay, 96 h treatment) was above 10 µM.

As for `COc1cc(C(=O)c2csc(Nc3ccc(C)cc3)n2)cc(OC)c1OC.Cl` [Compound 46b, (2-(p-Tolylamino)thiazol-4-yl)(3,4,5-trimethoxyphenyl)methanone Hydrochloride Salt], in the data set with cancer cell lines, the “activity relative to 47” value is listed as “over 20 fold” and the IC50 fell in the range of 0.035 to 0.065 µM.

`COc1cc(C(=O)c2cc(-c3ccccc3)n[nH]2)cc(OC)c1OC` [Compound 9f, (3-Phenyl-1H–pyrazol-5-yl)(3,4,5-trimethoxyphenyl)methanone]: the “antiproliferative activity” value in the data set on cancer cell lines was “hundreds of nanomolar range”.

With `COc1cc(C(=O)c2csc(-c3ccc4[nH]ccc4c3)n2)cc(OC)c1OC` [Compound 36, (2-(1H–Indol-5-yl)thiazol-4-yl)(3,4,5-trimethoxyphenyl)methanone], the “inhibition of tubulin polymerization as compared to vehicle” value in the data set on Bovine brain tubulin came to 69%.

Regarding `CNCc1ccc(-c2nc(C(=O)c3cc(OC)c(OC)c(OC)c3)cs2)cc1.Cl` [Compound 40, (2-(4-((Methylamino)methyl)phenyl)thiazol-4-yl)(3,4,5-trimeth-oxyphenyl)methanone Hydrochloride], the “antiproliferative activity” value with cancer cell lines was “abrogated activity”.

With “(E)-2-Phenyl-4-(3,4,5-trimethoxystyryl)thiazole [Compound 21]”, the IC50 in the data set with PPC-1 (SRB assay, 96 h treatment) was above 10 µM; with B16-F1, 32.8 ± 13 µM; in the data set on LNCaP (SRB assay, 96 h treatment), above 10 µM; in the data set with PC-3 (SRB assay, 96 h treatment) it was above 10 µM; in the data set on A375, above 100 µM; in the data set with WM-164, 30.8 ± 12 µM. Moreover, in the data set on DU 145 (SRB assay, 96 h treatment), the IC50 is above 10 µM. Also, in the data set with cancer cell lines, the “antiproliferative activity” value was “lost activity”.

With `COc1cc(/C(=N/O)c2csc(-c3ccccc3)n2)cc(OC)c1OC` [Compound 13a, (Z)-(2-Phenylthiazol-4-yl)(3,4,5-trimethoxyphenyl)methanoneOxime], in the data set on cancer cell lines (13a vs 13b), the “activity of syn-isomer relative to anti isomer 13b” value amounted to 10 fold.

What is called solubility is the dissolved amount per volume that the medium holds. A high value points to much dissolved substance. For the molecule `COc1cc(C(=O)c2csc(-c3ccc(CN)cc3)n2)cc(OC)c1OC.Cl` [Compound 39, (2-(4-(Aminomethyl)phenyl)thiazol-4-yl)(3,4,5-trimethoxyphenyl)-methanone Hydrochloride], the “increase in solubility compared with compound 1” value in [2] (PBS, HCl salt) is listed as “over 35 fold”. Moreover, the solubility at […] in [2] (phosphate buffered saline (PBS) buffer, pH 7.4) was at least 35 µg/mL.

For the molecule `COc1cc(C(=O)c2csc(Nc3ccc(F)cc3)n2)cc(OC)c1OC` [Compound 45c, (2-(p-Fluorophenylamino)thiazol-4-yl)(3,4,5-trimethoxyphenyl)-methanone], in the data set on cancer cell lines, the IC50 was in the range of 0.035 to 0.065 µM. Also, the “solubility compared with compound 1” value in data set [2] (PBS) is “improved solubility”.

`CO/N=C(/c1cc(OC)c(OC)c(OC)c1)c1csc(-c2ccccc2)n1` [Compound 13c, (Z)-(2-Phenylthiazol-4-yl)(3,4,5-trimethoxyphenyl)methanone O-Methyl Oxime]: in the data set on PPC-1 (Homo sapiens, PPC-1, 96 h), the IC50 is above 10 µM.

As to `COc1cc(C(=O)c2cccc(-c3ccccc3)c2)cc(OC)c1OC` [Compound 9a, Biphenyl-3-yl(3,4,5-trimethoxyphenyl)methanone], the “antiproliferative activity” value in the data set on cancer cell lines is recorded as “hundreds of nanomolar range”.

Regarding `CO/N=C(\c1cc(OC)c(OC)c(OC)c1)c1csc(-c2ccccc2)n1` [Compound 13d, (E)-(2-Phenylthiazol-4-yl)(3,4,5-trimethoxyphenyl)methanone O-Methyl Oxime], the IC50 in the data set with LNCaP (Homo sapiens, LNCaP, 96 h) is above 10 µM; in the data set with PC-3 (Homo sapiens, PC-3, 96 h), above 10 µM.

As for `COc1cc(C(=O)c2coc(-c3ccccc3)n2)cc(OC)c1OC` [Compound 6, (2R)-(2-Phenyl-oxazol-4-yl)-(3,4,5-trimethoxy-phenyl)-methanone], the “antiproliferative activity” value in the data set with cancer cell lines is given as “hundreds of nanomolar range”.

For “Biphenyl-3-yl(3,4,5-trimethoxyphenyl)sulfane [Compound 23]”, the IC50 is 2.3 ± 0.1 µM in the data set with PPC-1 (SRB assay, 96 h treatment); 2.4 ± 0.9 µM in the data set with B16-F1; 2.3 ± 0.2 µM in the data set with LNCaP (SRB assay, 96 h treatment); above 10 µM with PC-3 (SRB assay, 96 h treatment); 1.6 ± 0.4 µM in the data set with A375; 2 ± 1.2 µM with WM-164. Moreover, in the data set on DU 145 (SRB assay, 96 h treatment), the IC50 was above 10 µM.
